According to ChEMBL document CHEMBL2412956, “Synthesis and biological activity evaluation of 5-pyrazoline substituted 4-thiazolidinones” (Eur J Med Chem, 2013):
pEC50, pIC50: −log10 of the molar value.

Legend:
Influenza A virus [1] = assay: Antiviral activity against Influenza A virus (A/Perth/16/2009(H3N2)) infected in MDCK cells assessed as inhibition of virus-induced cytopathic effect by cell-based neutral red uptake assay; type: functional, organism-based
Influenza A virus [2] = assay: Antiviral activity against Influenza A virus (A/duck/Minnesota/1525/1981(H5N1)) infected in MDCK cells assessed as inhibition of virus-induced cytopathic effect by cell-based neutral red uptake assay; type: functional, organism-based
[3] = Antiviral activity against SARS coronavirus Urbani infected in MDCK cells assessed as inhibition of virus-induced cytopathic effect by cell-based neutral red uptake assay; type: functional; conditions: Severe acute respiratory syndrome-related coronavirus
[4] = Selectivity index, ratio of CC50 for MDCK cells to EC50 for Influenza B virus (B/Florida/4/2006); type: toxicity, cell-based; conditions: dog, read-out: Ratio CC50/EC50
[5] = Selectivity index, ratio of CC50 for MDCK cells to EC50 for Influenza A virus (A/California/07/2009(H1N1)); type: toxicity, cell-based; conditions: dog, read-out: Ratio CC50/EC50
[6] = Selectivity index, ratio of CC50 for MDCK cells to EC50 for Influenza A virus (A/duck/Minnesota/1525/1981(H5N1)); type: toxicity, cell-based; conditions: dog, read-out: Ratio CC50/EC50
Influenza A virus [7] = assay: Antiviral activity against Influenza A virus (A/California/07/2009(H1N1)) infected in MDCK cells assessed as inhibition of virus-induced cytopathic effect by cell-based neutral red uptake assay; type: functional, organism-based
MDCK = assay: (§1) Cytotoxicity against MDCK cells; type: cell-based, Canis lupus familiaris; conditions: dog, mdck
How it was run: (§2)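 Cytotoxicity was measured in uninfected wells run alongside the antiviral plates, across eight half-log dilutions in MEM. Cells were stained with neutral red, and the extracted dye was read at 540 nm. CC₅₀, the concentration giving 50% cytotoxicity, was obtained by regression, and values are reported in μM.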

Influenza B virus = assay: Antiviral activity against Influenza B virus (B/Florida/4/2006) infected in MDCK cells assessed as inhibition of virus-induced cytopathic effect by cell-based neutral red uptake assay; type: functional; conditions: B/Florida/4/2006, MDCK
K562 = assay: Cytotoxicity against human K562 cells assessed as cell growth at 10 uM after 48 hrs by SRB assay relative to control; type: functional; conditions: K562, 48 h, read-out: Activity
How it was run: (§3)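 This was the NCI primary screen, with compound added once at 10⁻⁵ M and cultures incubated for 48 h. The endpoint was sulforhodamine B protein staining. Results are expressed as percent growth of treated cells relative to untreated control cells.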

T47D = assay: Cytotoxicity against human T47D cells assessed as cell growth at 10 uM after 48 hrs by SRB assay relative to control; type: functional; conditions: read-out: Activity
How it was run: (§4)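 Single-dose NCI screen: compound at 10⁻⁵ M added to tumor cell cultures and incubated for 48 h. The SRB protein-binding dye end point was read spectrophotometrically. Results are percent growth of treated cells relative to untreated controls.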

CCRF-CEM = assay: Cytotoxicity against human CCRF-CEM cells assessed as cell growth at 10 uM after 48 hrs by SRB assay relative to control; type: functional; conditions: read-out: Activity; how it was run: as §3
UO-31 = assay: Cytotoxicity against human UO31 cells assessed as cell growth at 10 uM after 48 hrs by SRB assay relative to control; type: functional; conditions: UO-31, 48 h, read-out: Activity; how it was run: as §4
[8] = Selectivity index, ratio of CC50 for MDCK cells to EC50 for Influenza A virus (A/Perth/16/2009(H3N2)); type: toxicity, cell-based; conditions: dog, read-out: Ratio CC50/EC50
[9] = tested on: Trypanosoma brucei brucei; assay: Antitrypanosomal activity against bloodstream form of Trypanosoma brucei brucei 90-13 assessed as parasite growth inhibition after 72 hrs by resazurin-based fluorescence assay; type: functional, organism-based; conditions: 90-13, 72 h
How it was run: (§5)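 Bloodstream forms of strain 90-13 or Feo were grown in HMI9 with 10% FCS at 37 °C under 5% CO₂. Log-phase parasites were seeded at 10⁵ cells/ml and exposed for 72 h to 10–0.625 μg/ml drug from DMSO stocks, with DMSO as control. Resazurin was added at 45 μM final, and fluorescence was read 4 h later. IC₅₀ was taken from the dose–response curve as the mean of three independent experiments.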

[10] = tested on: Trypanosoma brucei gambiense; assay: Antitrypanosomal activity against bloodstream form of Trypanosoma brucei gambiense Feo assessed as parasite growth inhibition after 72 hrs by resazurin-based fluorescence assay; type: functional, organism-based; how it was run: as §5
HOP-92 = assay: Cytotoxicity against human HOP92 cells assessed as cell growth at 10 uM after 48 hrs by SRB assay relative to control; type: functional; conditions: HOP-92, 48 h, read-out: Activity; how it was run: as §3
[11] = Selectivity index, ratio of CC50 for MDCK cells to EC50 for SARS coronavirus Urbani; type: toxicity, cell-based; conditions: dog, read-out: Ratio CC50/EC50
Trypanosoma cruzi = assay: Antitrypanosomal activity against […] form of Trypanosoma cruzi Y infected in monkey […] cells assessed as parasite growth inhibition after 15 hrs by trypan blue staining-based hemocytometric analysis; type: functional, organism-based
[12] = as §1; type: cell-based, Canis lupus familiaris; conditions: dog, MDCK cells; how it was run: as §2

SMILES	pEC50 (Influenza A virus [1])	pEC50 (Influenza A virus [2])	pEC50 [3]	selectivity ratio [4]	selectivity ratio [5]	selectivity ratio [6]	pEC50 (Influenza A virus [7])	CC50 (MDCK) [µM]	pEC50 (Influenza B virus)	further results
CCN1CCN(CN2C(=O)SC(N3N=C(c4ccc5ccccc5c4)CC3c3ccc(Cl)cc3)C2=O)CC1 (configuration not stated)	< 5.63	5.36	< 4.78	2.1	1.1	1.4	5.40	2.37	5.40	
CC(=O)N1CCN(CN2C(=O)SC(N3N=C(c4ccc5ccccc5c4)CC3c3ccc(Cl)cc3)C2=O)CC1 (configuration not stated)										growth at 10 µM (K562): 76.4%
COc1ccc(C2CC(c3ccc4ccccc4c3)=NN2C(=O)/C=C2\SC(=O)NC2=O)cc1 (configuration not stated)										growth at 10 µM (T47D): 78.7%
COc1ccc(NC(=O)CN2C(=O)S/C(=C\C(=O)N3N=C(c4ccc5ccccc5c4)CC3c3ccc(OC)cc3)C2=O)cc1 (configuration not stated)										growth at 10 µM (CCRF-CEM): 74.7%
COc1ccc(C2CC(c3ccc4ccccc4c3)=NN2C2SC(=O)NC2=O)cc1 (configuration not stated)	5.37	5.10	< 4.63	1.8	1.1	1.6	5.01	6.23	5.34	growth at 10 µM (UO-31): 77.5%; selectivity ratio [8]: 1.4; pIC50 [9]: 4.86; pIC50 [10]: 5.18
O=C1NC(=O)C(N2N=C(c3ccc4ccccc4c3)CC2c2ccc(Cl)cc2)S1 (configuration not stated)	5.55	5.28	< 4.63	1.6	1	1.2	5.37		5.51	selectivity ratio [8]: 1; growth at 10 µM (HOP-92): 74.9%
COc1ccc(C2CC(c3ccc4ccccc4c3)=NN2C2SC(=O)N(CC(=O)Nc3ccc(C)cc3)C2=O)cc1 (configuration not stated)	4.27	4.66	< 3.50	2.1	1.6	> 16.3	3.85	> 74.4	4.10	growth at 10 µM (UO-31): 76.6%; selectivity ratio [8]: 1.4
Cc1ccc(NC(=O)CN2C(=O)SC(N3N=C(c4ccc5ccccc5c4)CC3c3ccc(Cl)cc3)C2=O)cc1 (configuration not stated)	< 4.87	4.29	< 3.45	1.3	1.3	1.1	4.26	> 13.3	4.45	pIC50 [9]: 5.27; pIC50 [10]: 5.60
COc1ccc(NC(=O)CN2C(=O)SC(N3N=C(c4ccc5ccccc5c4)CC3c3ccc(Cl)cc3)C2=O)cc1 (configuration not stated)	4.73	3.75	< 3.47	1.4	1.5	1.5	3.92	> 25.6	4.02	selectivity ratio [8]: 1.3; pIC50 [9]: 4.95; pIC50 [10]: 5.21
COc1ccc(C2CC(c3ccc4ccccc4c3)=NN2C2SC(=O)N(CN3CCCCC3)C2=O)cc1 (configuration not stated)										growth at 10 µM (HOP-92): 69.5%
COc1ccc(C2CC(c3ccc4ccccc4c3)=NN2C2SC(=O)N(CN3CCN(C(C)=O)CC3)C2=O)cc1 (configuration not stated)										growth at 10 µM (UO-31): 82.2%
COc1ccc(C2CC(c3ccc4ccccc4c3)=NN2C2SC(=O)N(CN3CCN(Cc4ccccc4)CC3)C2=O)cc1 (configuration not stated)	< 5.18	< 4.61	4.67	1	1.1		4.86	6.6	4.24	growth at 10 µM (UO-31): 74.5%; selectivity ratio [11]: 1.6
CCC1SC(N/N=C\CSc2ccccc2)=NC1=O (configuration not stated)										pIC50 (Trypanosoma cruzi): 6.52
N=C(N)c1ccc(OCCCCCOc2ccc(C(=N)N)cc2)cc1 [PENTAMIDINE]										pIC50 [10]: 8.28
NC(=O)c1ncn([C@@H]2O[C@H](CO)[C@@H](O)[C@H]2O)n1 [RIBAVIRIN]	4.73	4.73					4.62			CC50 [12]: > 324 µM
